# Compound activity from PubChem.
# APOBEC3A inh – blocks human APOBEC3A ssDNA deamination. inhibition, % at 20 µM. actives 0.41% (n = 330,000). recombinant A3A, FAM/TAMRA ssDNA deamination fluorescence;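 active = at least 40% inhibition at 20 µM here, with at most 30% in a related deaminase screen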;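 note: plate controls were A3A with DMSO for no effect and wells lacking A3A enzyme for full effect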
# Target sequence (P31941 whole entry, looked up): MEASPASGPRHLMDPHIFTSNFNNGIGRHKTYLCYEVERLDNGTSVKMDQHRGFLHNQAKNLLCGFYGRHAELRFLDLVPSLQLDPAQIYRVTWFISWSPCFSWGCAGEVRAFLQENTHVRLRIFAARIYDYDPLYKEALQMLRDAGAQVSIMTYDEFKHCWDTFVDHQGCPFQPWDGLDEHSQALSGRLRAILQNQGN
# PRMT1 FP inh – PRMT1 (human) inhibition, primary screen; Q99873; recombinant PRMT1, activity-based probe fluorescence polarization; inhibition, % at 2.79 µM; actives 1.3% (n = 370,000); AID 652257;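 active = inhibition above about 21% made by adding two undisclosed values, limit read from the data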
# ABHD5-PLIN5 inh – inhibitors of human ABHD5-perilipin-5 interaction; actives 0.78% (n = 360,000); inhibition, % at 4 µM; AID 602281; Split G. princeps luciferase complementation, luminescence, 4 h; Q00G26+Q8WTS1;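 active = inhibition above the mean inhibition across every tested compound plus 3 SD, cut at about 22% in these data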;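 note: 0% = DMSO only wells and the 100% control is not disclosed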
# HCV NS3 hel inh – inhibitors of Hepatitis C virus NS3 helicase; NS3 helicase DNA unwinding, Cy5 molecular beacon fluorescence; inhibition, % at 10.9 µM; actives 0.56% (n = 290,000); AID 1800;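 active = inhibition above the mean of all tested compounds plus 3 SD, set per campaign, cut at about 35% in these data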;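 note: 0% = DMSO wells and 100% = thioflavine S control wells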
#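 System: HCV NS3 helicase fragment; control set: DMSO and thioflavine S; technique: Cy5 fluorescence at 0 and 60 min, beacon hairpin quenching; reagent: beacon DNA duplex substrate plus ATP; replicates: singlicate; schedule: 1 h reaction at 25 °C, ATP-initiated; medium: MOPS buffer pH 6.5 with MgCl2, DTT, Tween20, BSA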
# APOBEC3G inh – APOBEC3G (human) deaminase inhibition; inhibition, % at 20 µM; AID 493012; Q9HC16; recombinant A3G, ssDNA deamination FAM/TAMRA fluorescence; actives 0.28% (n = 330,000);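 active = inhibition of at least 40% at 20 µM, with no more than 30% in the related APOBEC3A deaminase screen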;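 note: plate controls were DMSO wells with A3G for no effect and wells lacking A3G enzyme for full effect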
# core dimer inh – HCV core protein dimerization inhibition | TR-FRET GST/Flag-core106 dimerization, 1536-well | inhibition, % at 5 µM | actives 0.33% (n = 300,000) | AID 1899;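 active = inhibition above the mean of all tested compounds plus 3 SD, set per screening campaign, cut at about 45% in these data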
#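 System: GST/Flag-tagged HCV core106 proteins. Incubation: compound-protein-antibody incubation 4 h at 22.5 °C. Technique: HTRF with 340 nm excitation, 617/671 nm emission. Medium: KF-containing HEPES buffer, pH 7.45, DTT, CHAPS, BSA. Read-out: inhibition (%) from 671 over 617 nm ratio. Also added: Eu(K)-anti-GST 90 ng/mL plus XL665-anti-Flag 1 µg/mL.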
# ABHD5-PLIN5 conf – ABHD5-PLIN5 interaction inhibition, confirmed; inhibition, % at 4 µM; AID 651612; biochemical ABHD5-PLIN5 interaction, luminescence; shares compounds with ABHD5-PLIN5 inh; actives 67% (n = 2,200); in the data active = inhibition above about 23%;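 note: 0% = DMSO vehicle wells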
# HNF4 counter – HNF4 split-luciferase signal hit, counter-screen | shares compounds with ABHD5-PLIN5 inh | inhibition, % at 4 µM | actives 77% (n = 2,200) | HNF4 dimerization, luminescence, biochemical | AID 651674;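 active = mean inhibition across replicate wells exceeding the computed hit threshold, cut at about 13% in these data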;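 note: light from luciferase halves that rejoin when HNF4 fusion proteins dimerize; 0% = DMSO only wells and the 100% control is not given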
# Target sequence (P41235 whole entry, looked up, the tested form may be a part): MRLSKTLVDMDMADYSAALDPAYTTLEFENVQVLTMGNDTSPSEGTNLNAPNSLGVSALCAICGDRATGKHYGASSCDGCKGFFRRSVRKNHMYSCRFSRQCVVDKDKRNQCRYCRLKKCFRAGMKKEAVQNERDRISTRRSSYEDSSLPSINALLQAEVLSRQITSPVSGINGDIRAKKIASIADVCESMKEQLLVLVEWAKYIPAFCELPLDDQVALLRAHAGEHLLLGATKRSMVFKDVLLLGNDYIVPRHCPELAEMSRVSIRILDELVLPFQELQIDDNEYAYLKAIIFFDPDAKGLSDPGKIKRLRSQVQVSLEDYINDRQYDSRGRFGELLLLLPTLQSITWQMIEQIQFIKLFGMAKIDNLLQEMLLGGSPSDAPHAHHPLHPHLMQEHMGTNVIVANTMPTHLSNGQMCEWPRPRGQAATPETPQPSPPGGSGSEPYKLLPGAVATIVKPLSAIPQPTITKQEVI
# Numbers without * were called inactive; . = no result given. Compounds with a hit are over-represented: about 2.9% of the library has one in this group of screens.
SMILES,APOBEC3A inh,PRMT1 FP inh,ABHD5-PLIN5 inh,HCV NS3 hel inh,APOBEC3G inh,core dimer inh,ABHD5-PLIN5 conf,HNF4 counter
CCCNC(=O)Nc1ccc2c(c1)N(C)C(=O)c1ccccc1S2,2.3,1.6,32.7*,-1.5,-0.7,-2.6,53.8*,4.0
Cc1cccc(C(=O)Nc2cc(Cl)ccc2-n2cncn2)c1[N+](=O)[O-],1.7,4.2,3.3,.,-3.5,0.2,.,.
COc1ccc(NC(=O)CCc2nnc3ccc(NCc4ccco4)nn23)cc1OC,-9.0,-0.9,33.9*,2.2,-7.3,7.3,11.9,13.0*
O=[N+]([O-])c1ccc(S(=O)(=O)c2ccccc2)nc1,-4.6,28.9*,53.7*,2.3,-6.9,-3.6,56.6*,108.7*
CCn1cc(CN2CCCC(C(=O)Nc3cccc(-c4cc5ccccc5[nH]4)c3)C2)c(C)n1 (centres undefined),-3.0,0.5,31.1*,-26.1,-7.8,0.4,10.9,3.9
C(#Cc1ccccc1)C[N+]1(CC#Cc2cccc3ccccc23)CCCC1,-2.9,0.9,26.9*,-66.7,-9.5,6.4,10.6,3.0
CN(C)CCc1cc2c(c3c1ccc1ccccc13)OCO2,7.6,4.0,1.7,-52.1,-8.0,-9.4,.,.
O=C(COc1ccc(F)c(Cl)c1)c1ccc[nH]1,2.7,5.7,-0.7,14.0,7.6,11.2,.,.
O=C(c1[nH]c(C(F)(F)F)nc1-c1ccccc1)N1CCN(c2ncccc2C(F)(F)F)CC1,.,8.0,0.2,.,.,.,.,.
CCN1Cc2nnn(Cc3ccccc3)c2-c2cc(N3CCCC3)ccc2S1(=O)=O,.,-2.6,.,.,.,.,.,.
C=CCOc1cccc(C(=O)/C=C2/C(=O)Nc3ccccc32)c1,-1.2,4.2,65.1*,-33.3,-6.5,13.4,80.1*,90.0*
COc1ccc2c(c1)/C(=C\c1cccc(/C=C3/C(=O)Nc4ccc(OC)cc43)n1)C(=O)N2,.,-0.8,50.6*,.,.,.,100.4*,98.4*
Cc1cccc2sc(N(CCCN(C)C)C(=O)CCc3ccccc3)nc12,-1.8,1.2,26.4*,-88.7,-5.0,-10.5,19.6,6.2
CCc1nc2ccc(C(=O)NCCc3ccco3)cc2nc1CC,-1.1,.,8.9,21.6,0.6,-5.5,.,.
Cc1ccc(N/C(=C\C(=O)c2ccccc2)C(=O)O)cc1,2.7,8.1,92.8*,13.3,0.7,-0.2,-0.1,5.7
CN(C)CCCNS(=O)(=O)c1ccc(N2CCN(Cc3ccc4c(c3)OCO4)CC2)c([N+](=O)[O-])c1,-6.1,0.8,8.9,-33.6,-6.2,-6.7,.,.
O=C(NCc1cccnc1)/C(=C\c1ccc(-c2ccc(Br)cc2)o1)S(=O)(=O)c1ccccc1,-1.2,8.5,73.3*,-11.7,-1.9,3.9,92.8*,82.7*
COC(=O)c1ccccc1NC(=O)CSc1ncccn1,-3.0,-1.7,-1.7,5.8,-8.7,1.5,.,.
CCc1ccc(-c2cc(C(=O)N/N=C/c3c[nH]c4ccccc34)[nH]n2)cc1,4.9,6.3,2.7,2.7,-2.3,2.0,.,.
CCCc1cc(C(=O)Nc2cccc(-c3nn[nH]n3)c2)sc1C,.,4.8,-9.6,.,.,.,.,.
NC(=O)c1ccc(SCC(=O)OCC(=O)N2CCCCC2)c([N+](=O)[O-])c1,-0.2,3.6,1.9,.,-11.1,-0.5,.,.
CCC1CCCCN1CCCNC(=O)c1ccc2c(c1)N(Cc1ccc(F)cc1)C(=O)c1ccccc1S2=O (centres undefined),-5.8,1.8,25.4*,-34.0,-5.3,-6.6,1.6,7.5
C=CCN1C(=O)[C@@H](CC(=O)NCc2cccc3ccccc23)[C@]2(C(=O)OCC)CCCCC/C=C/12,.,-4.2,.,.,.,.,.,.
CC1(C(=O)Nc2ccc3[nH]ncc3c2)CCN1C(=O)Cc1ccc(-c2ccccc2)cc1 (centres undefined),.,-0.9,-9.8,.,.,.,.,.
O=C1C=CC(O)(c2cc(=O)c3c(O)cc(O)cc3o2)C=C1,-5.3,16.9,89.0*,8.5,-9.9,18.2,101.3*,106.1*
SMILES,APOBEC3A inh,PRMT1 FP inh,ABHD5-PLIN5 inh,HCV NS3 hel inh,APOBEC3G inh,core dimer inh,ABHD5-PLIN5 conf,HNF4 counter
CSc1sc(C(=O)O)c2c1C(=O)CC(C)(C)C2,-2.8,6.0,4.0,.,-5.3,-5.8,.,.
C[N+](C)(C)CCC(=O)N1C/C(=C/c2ccccc2)C(=O)/C(=C\c2ccccc2)C1,.,1.9,92.2*,.,.,.,100.5*,100.5*
CCC(C)Oc1ccc(/C=C/c2[nH]c(=O)[nH]c(=O)c2[N+](=O)[O-])cc1OC (centres undefined),0.9,-2.4,34.7*,24.9,2.4,5.2,76.6*,71.8*
CSc1nc(SCC(N)=O)c2c3c(sc2n1)CN(C)CC3,1.3,10.2,13.4,-0.3,0.2,9.4,.,.
Cc1ccccc1CN1CC2=C(CCN(Cc3ccccc3)C2=O)N2CCN=C12,.,3.0,2.3,.,.,.,.,.
CC(C)(C)NC(=O)C(c1ccncc1)n1c(=O)c(-c2ccco2)nc2ccccc21 (centres undefined),.,0.2,48.3*,.,.,.,44.0*,13.6*
O=C(COC(=O)CCC(=O)c1ccc(Cl)cc1)NCc1ccco1,21.9,8.8,24.9*,-6.5,-0.8,27.9,10.6,7.5
CC(=O)O[C@@H]1C[C@H]2C(C)(C)C(=O)C=C[C@]2(C)[C@H]2CC[C@@]3(C)[C@H](c4ccoc4)OC(=O)[C@H]4O[C@]43[C@@]21C,1.4,0.5,27.2*,-17.8,-4.0,21.6,43.4*,29.6*
COCCN1CCN(C(=O)c2cc(COc3ccc(F)c(F)c3)on2)CC1,-7.6,-4.1,-2.4,22.3,-3.3,.,.,.
CC(=O)N1c2ccc(S(=O)(=O)N3CCCC3)cc2CC1C(=O)NC(C)C (centres undefined),-0.3,-3.1,6.3,0.1,-6.2,-4.3,.,.
O=C1/C(=C/c2c[nH]c3ccccc23)CCC/C1=C\c1c[nH]c2ccccc12,-1.8,7.0,30.2*,7.5,-4.2,32.5,28.9*,58.0*
CCOC(=O)/C=C1\SC(C)C(=O)N1CC(=O)N(CCC#N)c1ccccc1 (centres undefined),-0.1,0.9,1.8,.,9.2,.,.,.
COc1ccccc1N(Cc1ccccc1)S(=O)(=O)c1cccc(C(=O)N2CCCCC2)c1,-0.7,-3.1,8.3,.,-4.3,.,.,.
COc1ccc(C(=O)/C=C2\Sc3ccccc3N2C)cc1,-3.0,21.1,8.1,1.2,0.1,-20.5,.,.
COC(=O)CN1C(=O)N/C(=C/c2ccc(C)o2)C1=O,12.8,55.8*,25.2*,3.2,-3.9,-7.2,13.6,49.3*
Cc1cc(O)c2c(c1)CC1C3CCC4CC(=O)CCC4(C)C3CC(=O)C21C (centres undefined),.,-3.9,-1.4,.,.,.,.,.
